Assay results: ChEMBL document CHEMBL1154772, “Synthesis and in vitro evaluation of N-substituted maleimide derivatives as selective monoglyceride lipase inhibitors” (J Med Chem, 2009)
pIC50: −log10 of the molar value.

Legend:
[1] = target: T1, Monoglyceride lipase (Homo sapiens, UniProt Q99685); assay: Inhibition of human MGL
T1 sequence (Q99685 whole entry): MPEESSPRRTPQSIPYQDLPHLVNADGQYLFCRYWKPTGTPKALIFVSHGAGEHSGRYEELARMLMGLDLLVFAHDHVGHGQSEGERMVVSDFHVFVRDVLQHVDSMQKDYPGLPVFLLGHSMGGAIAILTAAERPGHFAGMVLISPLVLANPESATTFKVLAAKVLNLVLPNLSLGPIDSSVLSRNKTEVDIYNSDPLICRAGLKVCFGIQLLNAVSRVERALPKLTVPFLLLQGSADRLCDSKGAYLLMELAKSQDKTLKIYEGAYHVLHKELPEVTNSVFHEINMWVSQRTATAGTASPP
Procedure, shortened: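 Purified recombinant human MGL (5 ng) in 50 mM Tris pH 8.0, 0.1% BSA with compound or DMSO vehicle. [3H]-2-OG (10 μM) hydrolysis run 10 min at 37 °C, stopped with ice-cold methanol-chloroform 1:1. Aqueous-phase radioactivity read by liquid scintillation, no-enzyme blanks subtracted.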

[2] = species: Homo sapiens; assay: Selectivity ratio of IC50 for human FAAH to IC50 for human MGL
Procedure, shortened: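 Ratio of IC50 against human FAAH ([3H]anandamide hydrolysis) to IC50 against purified human MGL ([3H]-2-OG hydrolysis), each from three independent experiments in duplicate.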

[3] = target: T2, Monoglyceride lipase (Homo sapiens) (UniProt Q99685); assay: Inhibition of [3H]2-OG binding to human MGL at 20 times IC50 treated for 1 hr before addition of 2-OG by liquid scintillation counting
T2 sequence (whole entry): T1 sequence (Q99685 whole entry)

pIC50 [1]: 5.20
Ratio IC50 [2]: 0.002
inhibition [3]: 26%
SMILES: CCCCC/C=C\C/C=C\C/C=C\C/C=C\CCCC(=O)C(F)(F)F [ARACHIDONYL TRIFLUOROMETHYLKETONE]
